Tests used:
[1] = Inhibition of Plasmodium falciparum recombinant GSK-3 by radiometric protein kinase assay
Method in brief: (§1)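 His6-tagged recombinant GSK-3 expressed in E. coli (TOP10/pBAD-Thio-TOPO for P. falciparum and T. gondii, arabinose-induced; BL21(DE3)-pRARE2/pET15 for C. parvum, IPTG at 15 °C), Ni-NTA purified. Assayed with 40 μM GS-1 phosphopeptide, 15 μM γ-33P-ATP in pH 7.5 Tris buffer with MgCl2, EGTA, DTT, heparin, BSA; 30 min, 30 °C; P81 paper, phosphoric acid washes, scintillation counting. DMSO controls; dose-response IC50, triplicate points.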

[2] = Inhibition of pig GSK-3 by radiometric protein kinase assay; design: species or system Sus scrofa
Method in brief: (§2)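 Native affinity-purified porcine GSK-3 in the radiometric assay: 40 μM GS-1 peptide, 15 μM γ-33P-ATP, pH 7.5 Tris/MgCl2/EGTA/DTT/heparin/BSA buffer, 30 min at 30 °C, P81 filter binding and scintillation counting. IC50 from dose-response curves with triplicate points; top concentration 10 or 100 μM.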

[3] = Inhibition of Trypanosoma cruzi GSK-3
[4] = Inhibition of Toxoplasma gondii recombinant His6-tagged GSK-3 expressed in Escherichia coli using GS-1 peptide as substrate after 30 mins by scintillation counting analysis in presence of gamma-33P-ATP; type: cell-free; method in brief: as §1
[5] = target: Glycogen synthase kinase-3 (Sus scrofa, UniProt B2LUN4+I6LNT8); experiment: Inhibition of pig GSK-3alpha/beta; method in brief: as §2
[6] = Inhibition of Leishmania donovani GSK-3
[7] = Inhibition of Plasmodium knowlesi recombinant His6-tagged GSK-3 expressed in Escherichia coli using GS-1 peptide as substrate after 30 mins by scintillation counting analysis in presence of gamma-33P-ATP
Method in brief: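 P. knowlesi GSK3 gene in pBAD-Thio-TOPO, expressed in E. coli TOP10 (ampicillin, 37 °C, 0.02% arabinose for 4 h), Ni-NTA purified. Radiometric assay: 40 μM GS-1 peptide in buffer A pH 7.5 (MgCl2, EGTA, DTT, heparin, BSA) with 15 μM γ-33P-ATP, 30 min at 30 °C. P81 filter binding, scintillation counting. IC50 from triplicate dose-response curves.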

[8] = Inhibition of Cryptosporidium parvum recombinant His6-tagged GSK-3 expressed in Escherichia coli using GS-1 peptide as substrate after 30 mins by scintillation counting analysis in presence of gamma-33P-ATP; method in brief: as §1
[9] = Inhibition of Plasmodium falciparum recombinant His6-tagged GSK-3 expressed in Escherichia coli using GS-1 peptide as substrate after 30 mins by scintillation counting analysis in presence of gamma-33P-ATP; method in brief: as §1
[10] = Inhibition of Trypanosoma brucei GSK-3
Plasmodium falciparum [11] = experiment: Antiplasmodial activity against Plasmodium falciparum at 15 uM after 72 hrs by luciferase reporter gene assay; type: functional
Method in brief: (§3)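 NF54:LUC P. falciparum erythrocytic stages (luciferase under hrp2 promoter) at 3% parasitemia, 25% hematocrit; compounds in RPMI-1640 with 1% DMSO, triplicate wells; untreated, DMSO-only and non-luciferase NF54 blank wells. […] Bright-Glo lysis, luminescence read.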

Plasmodium falciparum [12] = experiment: Antiplasmodial activity against Plasmodium falciparum after 72 hrs by luciferase reporter gene assay; type: functional, organism-based; settings: 48 h; method in brief: as §3
[13] = target: Glycogen synthase kinase-3 beta (Homo sapiens, UniProt P49841); experiment: Inhibition of human Nt-GST-tagged GSK-3beta
Chain of Glycogen synthase kinase-3 beta (P49841 whole entry, canonical isoform): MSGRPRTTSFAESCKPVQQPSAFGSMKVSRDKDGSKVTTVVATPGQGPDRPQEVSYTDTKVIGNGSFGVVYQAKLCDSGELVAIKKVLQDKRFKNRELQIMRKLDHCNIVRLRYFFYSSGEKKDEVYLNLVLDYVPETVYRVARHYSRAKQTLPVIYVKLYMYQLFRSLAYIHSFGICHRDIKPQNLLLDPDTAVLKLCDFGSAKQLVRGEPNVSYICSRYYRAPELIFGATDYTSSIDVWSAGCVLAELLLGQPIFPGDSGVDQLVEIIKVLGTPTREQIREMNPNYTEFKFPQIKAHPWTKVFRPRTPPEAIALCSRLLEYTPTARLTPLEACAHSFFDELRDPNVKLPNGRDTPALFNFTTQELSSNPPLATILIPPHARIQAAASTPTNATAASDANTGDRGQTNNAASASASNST
Method in brief: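 Recombinant human GSK-3 isoform assayed radiometrically: 40 μM GS-1 peptide in buffer A pH 7.5 with 15 μM γ-33P-ATP, 30 min at 30 °C. Read-out by P81 filter binding and scintillation. IC50 from triplicate dose-response curves; top inhibitor concentration 10, 25 or 100 μM.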

[14] = in the assay text read “48 hrs” for “72 hrs”

SMILES	IC50 [1]	IC50 [2]	also measured
Cc1ccc(C(=O)c2sc3nc(N)c(C#N)c(-c4ccccc4I)c3c2N)cc1	3.2 µM	> 10 µM	–
N#Cc1c(N)nc2sc(C(=O)c3ccccc3)c(N)c2c1-c1ccccc1Br	1.1 µM	> 10 µM	–
COc1ccccc1-c1c(C#N)c(N)nc2sc(C#N)c(N)c12	> 10 µM	> 10 µM	–
COc1ccc(C(=O)c2sc3nc(N)c(C#N)c(-c4ccccc4OC)c3c2N)cc1	> 10 µM	> 10 µM	–
N#Cc1cccc(C(=O)c2sc3nc(N)c(C#N)c(-c4ccccc4Cl)c3c2N)c1	0.5 µM	> 10 µM	IC50 [3]: > 100 µM; IC50 [4]: > 100 µM; IC50 [5]: > 100 µM; IC50 [6]: 100 µM; IC50 [7]: 6.5 µM; IC50 [8]: > 100 µM; IC50 [9]: 0.5 µM; IC50 [10]: > 100 µM; inhibition at 15 µM (Plasmodium falciparum [11]): 30.3%
N#Cc1c(N)nc2sc(C(=O)c3cccc(Cl)c3)c(N)c2c1-c1ccccc1I	0.91 µM	> 10 µM	IC50 [3]: > 100 µM; IC50 [4]: > 100 µM; IC50 [5]: > 100 µM; IC50 [6]: 70 µM; IC50 [7]: 2.75 µM; IC50 [8]: > 100 µM; IC50 [9]: 0.91 µM; IC50 [10]: > 100 µM; inhibition at 15 µM (Plasmodium falciparum [11]): 65.4%
N#Cc1sc2nc(N)c(C#N)c(-c3ccccc3Cl)c2c1N	0.13 µM	0.4 µM	–
Nc1c(C(=O)c2ccccc2)sc2nc3c(c(-c4ccccc4I)c12)CCCC3	> 10 µM	> 10 µM	–
COc1ccccc1-c1c(C#N)c(N)nc2sc(C(=O)c3ccc(C(F)(F)F)cc3)c(N)c12	> 10 µM	> 10 µM	–
COc1ccccc1-c1c(C#N)c(N)nc2sc(C(=O)c3ccc(C#N)cc3)c(N)c12	> 10 µM	> 10 µM	–
N#Cc1c(N)nc2sc(C(=O)c3ccccc3Cl)c(N)c2c1-c1ccccc1I	> 10 µM	> 10 µM	–
N#Cc1c(N)nc2sc(C(=O)c3ccc(Cl)c(Cl)c3)c(N)c2c1-c1ccccc1I	70 µM	> 100 µM	–
N#Cc1c(N)nc2sc(C(=O)c3ccc(Cl)cc3)c(N)c2c1-c1ccccc1	> 100 µM	> 100 µM	–
CCOc1ccccc1-c1c(C#N)c(N)nc2sc(C(=O)c3ccc(Cl)cc3)c(N)c12	> 10 µM	> 10 µM	–
COc1ccccc1-c1c(C#N)c(N)nc2sc(C(=O)c3ccccc3Cl)c(N)c12	> 10 µM	> 10 µM	–
N#Cc1c(N)nc2sc(C(=O)Nc3ccc(Cl)cc3)c(N)c2c1-c1ccccc1Br	> 10 µM	> 10 µM	–
N#Cc1c(N)nc2sc(C(=O)c3cccc(F)c3)c(N)c2c1-c1ccccc1Cl	> 100 µM	> 100 µM	–
N#Cc1c(N)nc2sc(C(=O)Nc3ccc(Cl)cc3)c(N)c2c1-c1ccccc1Cl	> 10 µM	> 10 µM	–
N#Cc1c(N)nc2sc(C(=O)c3cccc(Br)c3)c(N)c2c1-c1ccccc1Cl	0.91 µM	> 10 µM	EC50 (Plasmodium falciparum [12]; in the assay text read “after 48 hrs” for “after 72 hrs”): 7.5 µM; inhibition at 15 µM (Plasmodium falciparum [11]): 100%
N#Cc1c(N)nc2sc(C(=O)c3ccc(C(F)(F)F)cc3)c(N)c2c1-c1ccccc1I	> 10 µM	> 10 µM	–
COc1ccc(C(=O)c2sc3nc(N)c(C#N)c(-c4ccccc4I)c3c2N)cc1	1.7 µM	> 10 µM	–

SMILES	IC50 [1]	IC50 [2]	also measured
COc1ccccc1-c1c(C#N)c(N)nc2sc(C(=O)c3ccc(Cl)cc3)c(N)c12	> 10 µM	> 10 µM	–
N#Cc1c(N)nc2sc(C(=O)c3ccc(Cl)cc3)c(N)c2c1-c1ccccc1Br	> 100 µM	> 100 µM	–
CCOc1ccccc1-c1c(C#N)c(N)nc2sc(C#N)c(N)c12	> 10 µM	> 10 µM	–
Cc1ccccc1-c1c(C#N)c(N)nc2sc(C#N)c(N)c12	0.51 µM	2 µM	–
N#Cc1sc2nc(N)c(C#N)c(-c3ccccc3I)c2c1N	> 10 µM	> 10 µM	–
N#Cc1c(N)nc2sc(C(=O)c3cccc(Cl)c3)c(N)c2c1-c1ccccc1F	10 µM	> 100 µM	–
N#Cc1c(N)nc2sc(C(=O)c3cccc(Cl)c3)c(N)c2c1-c1cccs1	> 10 µM	> 10 µM	–
COc1ccccc1-c1c(C#N)c(N)nc2sc(C(=O)c3cccc(Cl)c3)c(N)c12	8.5 µM	> 10 µM	–
N#Cc1c(N)nc2sc(C(=O)c3cccc(C(F)(F)F)c3)c(N)c2c1-c1ccccc1Cl	2.2 µM	> 10 µM	EC50 (Plasmodium falciparum [12]; [14]): 5.6 µM; inhibition at 15 µM (Plasmodium falciparum [11]): 100%
N#Cc1c(N)nc2sc(C(=O)c3ccccc3)c(N)c2c1-c1ccccc1I	2.4 µM	> 10 µM	–
N#Cc1sc2nc(N)c(C#N)c(-c3ccccc3Br)c2c1N	0.8 µM	1.3 µM	–
N#Cc1c(N)nc2sc(C(=O)c3ccc(Cl)c(Cl)c3)c(N)c2c1-c1ccccc1Br	3.8 µM	> 10 µM	–
N#Cc1c(N)nc2sc(C(=O)Nc3ccc(Cl)cc3)c(N)c2c1-c1ccccc1I	> 10 µM	> 10 µM	–
N#Cc1c(N)nc2sc(C(=O)c3ccc(Cl)c(Cl)c3)c(N)c2c1-c1ccccc1Cl	2.7 µM	> 10 µM	EC50 (Plasmodium falciparum [12]; [14]): 3.7 µM; inhibition at 15 µM (Plasmodium falciparum [11]): 100%
N#Cc1sc2nc(N)c(C#N)c(-c3cccs3)c2c1N	0.18 µM	2.3 µM	–
Nc1c(C(=O)c2ccc(Cl)cc2)sc2nc3c(c(-c4ccccc4I)c12)CCCC3	> 10 µM	> 10 µM	–
N#Cc1c(N)nc2sc(C(=O)c3cccc(Cl)c3)c(N)c2c1-c1ccccc1Br	0.61 µM	> 10 µM	IC50 [3]: > 100 µM; IC50 [4]: > 100 µM; IC50 [5]: > 100 µM; IC50 [6]: 44 µM; IC50 [7]: 1.45 µM; IC50 [8]: > 100 µM; IC50 [9]: 0.61 µM; IC50 [10]: > 100 µM; inhibition at 15 µM (Plasmodium falciparum [11]): 77.1%
COc1cccc(C(=O)c2sc3nc(N)c(C#N)c(-c4ccccc4Cl)c3c2N)c1	1.7 µM	> 10 µM	inhibition at 15 µM (Plasmodium falciparum [11]): 63.5%
COc1ccccc1-c1c(C#N)c(N)nc2sc(C(=O)c3ccc(C)cc3)c(N)c12	> 10 µM	> 10 µM	–
N#Cc1c(N)nc2sc(C(=O)c3ccc(Cl)cc3)c(N)c2c1-c1ccccc1I	–	–	IC50 [3]: > 100 µM; IC50 [13]: > 100 µM; IC50 [4]: > 100 µM; IC50 [5]: > 100 µM; IC50 [6]: 80 µM; IC50 [7]: 15.5 µM; IC50 [8]: > 100 µM; IC50 [9]: 1.61 µM; IC50 [10]: > 100 µM
N#Cc1sc2nc(N)c(C#N)c(-c3c[nH]c4ccccc34)c2c1N	1.6 µM	3.5 µM	–

Reference: ChEMBL document CHEMBL2311539, “3,6-Diamino-4-(2-halophenyl)-2-benzoylthieno[2,3-b]pyridine-5-carbonitriles are selective inhibitors of Plasmodium falciparum glycogen synthase kinase-3” (J Med Chem, 2013)
